Experimental data: PMC9206500 (Journal of medicinal chemistry, 2021)
Like-named read-outs stand apart in the source and are kept apart here.

Assays:
[1] = system: three human malignant melanoma cell lines and three breast cancer cell lines; assay: MTS cell proliferation assay, average over the panel; assay type: cell-based; conditions: for IC50: read-out: average IC50
A375/TxR cells [2] = assay: Annexin V-FITC/PI apoptosis detection; assay type: cell-based, human; conditions: 10 nM, 24 h; untreated […]
[3] = target: purified porcine brain tubulin (Sus scrofa, UniProt P02554+Q2XVP4); assay: Cell-free tubulin polymerization assay; assay type: biochemical; conditions: 10 μM, tubulin 3 mg/mL, GTP 1 mM, 1 h
Chain of purified porcine brain tubulin (Q2XVP4 whole entry): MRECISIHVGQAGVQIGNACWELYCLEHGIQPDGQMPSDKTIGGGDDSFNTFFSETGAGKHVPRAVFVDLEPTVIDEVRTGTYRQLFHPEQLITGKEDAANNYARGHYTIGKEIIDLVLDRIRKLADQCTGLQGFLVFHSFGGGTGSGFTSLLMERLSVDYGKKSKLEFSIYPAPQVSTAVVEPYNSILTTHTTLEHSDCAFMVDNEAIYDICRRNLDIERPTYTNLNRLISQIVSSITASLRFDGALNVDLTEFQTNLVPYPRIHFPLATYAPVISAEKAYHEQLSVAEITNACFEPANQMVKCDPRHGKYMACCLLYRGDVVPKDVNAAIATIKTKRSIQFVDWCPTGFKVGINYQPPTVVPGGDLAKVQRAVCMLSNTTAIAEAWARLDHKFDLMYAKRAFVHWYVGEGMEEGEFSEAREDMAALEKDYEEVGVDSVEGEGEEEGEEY
Chain of purified porcine brain tubulin (P02554 whole entry): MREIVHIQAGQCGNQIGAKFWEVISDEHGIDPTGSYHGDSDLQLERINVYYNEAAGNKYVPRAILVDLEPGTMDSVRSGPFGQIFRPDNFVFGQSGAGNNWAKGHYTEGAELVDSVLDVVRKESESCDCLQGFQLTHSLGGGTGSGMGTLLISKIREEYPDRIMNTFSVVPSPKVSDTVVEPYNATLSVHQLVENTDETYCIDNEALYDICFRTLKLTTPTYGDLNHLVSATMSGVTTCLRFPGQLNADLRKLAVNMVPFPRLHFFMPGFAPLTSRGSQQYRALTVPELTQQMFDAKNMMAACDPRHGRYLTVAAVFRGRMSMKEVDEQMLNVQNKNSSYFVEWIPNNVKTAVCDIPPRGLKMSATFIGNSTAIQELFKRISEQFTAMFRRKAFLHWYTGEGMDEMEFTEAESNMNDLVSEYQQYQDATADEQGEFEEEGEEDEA

[4] = Liver microsome stability assay, human; conditions: for fold improvement of half-life in human liver microsomes: compared to parent compound CH-2-77
A375/TxR xenograft [5] = assay: Spontaneous metastasis in A375/TxR xenograft model; assay type: in vivo, NSG mice; conditions: for mice that developed liver metastases: n = 6
Procedure, shortened: (§1)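 Hosts were NSG mice aged 5–6 weeks. At ~100 mm3 mice were randomized by weight and volume into four groups (3 male + 3 female each). Test compound vehicle was PEG300:Tween 80:saline 3:1:6. Dosing was IP three times weekly. The study ended when vehicle tumors neared ~1000 mm3.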

CYP3A = assay: CYP inhibition, CYP3A; assay type: in vitro ADME, human; conditions: at 10 μM, HLM
A375/TxR xenograft [6] = assay: A375/TxR xenograft antitumor efficacy; assay type: in vivo, NSG mice; conditions: for average tumor weight: vehicle 2.0 g; for tumor necrosis (H&E of excised tumors): 60c 10 and 20 mg/kg, paclitaxel 10 mg/kg
Procedure, shortened: as §1

TA1535 = assay: AMES fluctuation test, TA1535; parameters: species or system bacteria; conditions: strain TA1535
TA1537 = assay: AMES fluctuation test, TA1537; parameters: species or system bacteria; conditions: strain TA1537
A100 = assay: AMES fluctuation test, A100; parameters: species or system bacteria; conditions: strain A100
CYP2C19 = CYP2C19 (Homo sapiens, UniProt P33261); assay: CYP inhibition, CYP2C19; assay type: in vitro ADME; conditions: at 10 μM, HLM, omeprazole substrate
Chain of CYP2C19 (P33261 whole entry): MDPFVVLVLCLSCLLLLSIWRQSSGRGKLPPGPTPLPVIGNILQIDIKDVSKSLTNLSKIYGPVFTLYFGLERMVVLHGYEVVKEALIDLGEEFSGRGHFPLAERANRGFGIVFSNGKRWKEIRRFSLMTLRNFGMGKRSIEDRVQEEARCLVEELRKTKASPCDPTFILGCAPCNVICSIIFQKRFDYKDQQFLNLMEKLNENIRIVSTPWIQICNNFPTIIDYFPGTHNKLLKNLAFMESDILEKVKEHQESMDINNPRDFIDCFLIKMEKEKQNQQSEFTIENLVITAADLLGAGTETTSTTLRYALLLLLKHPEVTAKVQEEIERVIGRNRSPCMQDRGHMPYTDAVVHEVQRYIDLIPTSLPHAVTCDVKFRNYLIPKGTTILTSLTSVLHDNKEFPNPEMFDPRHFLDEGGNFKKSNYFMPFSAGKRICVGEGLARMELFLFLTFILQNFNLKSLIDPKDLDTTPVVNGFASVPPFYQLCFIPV

CYP2D6 = CYP2D6 (Homo sapiens, UniProt P10635); assay: CYP inhibition, CYP2D6; assay type: in vitro ADME; conditions: at 10 μM, HLM, dextromethorphan substrate
Chain of CYP2D6 (P10635 whole entry): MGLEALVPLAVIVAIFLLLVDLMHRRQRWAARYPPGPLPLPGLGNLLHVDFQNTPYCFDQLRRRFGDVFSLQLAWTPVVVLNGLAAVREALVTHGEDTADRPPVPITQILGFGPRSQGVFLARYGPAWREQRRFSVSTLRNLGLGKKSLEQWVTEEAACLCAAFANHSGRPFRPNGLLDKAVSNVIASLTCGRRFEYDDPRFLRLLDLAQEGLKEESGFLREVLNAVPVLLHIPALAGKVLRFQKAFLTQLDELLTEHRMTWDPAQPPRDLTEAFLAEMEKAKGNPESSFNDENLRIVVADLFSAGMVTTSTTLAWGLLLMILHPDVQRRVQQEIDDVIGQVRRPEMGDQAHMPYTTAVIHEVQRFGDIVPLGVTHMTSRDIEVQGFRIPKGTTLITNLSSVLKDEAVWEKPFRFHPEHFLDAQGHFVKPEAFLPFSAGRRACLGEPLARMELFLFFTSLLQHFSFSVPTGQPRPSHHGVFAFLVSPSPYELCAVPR

[7] = Systemic toxicity in A375/TxR tumor-bearing mice; assay type: in vivo, NSG mice; conditions: for histology of major organs (lung, liver, kidney, heart, spleen), H&E: paclitaxel 10 mg/kg, 60c 10 or 20 mg/kg IP
Procedure, shortened: as §1

A375/TxR cells [8] = assay: Cell cycle analysis by flow cytometry; assay type: cell-based, human; conditions: 24 h; controls 10 nM, 60c 2.5, 5, 10 nM
CYP2B6 = CYP2B6 (Homo sapiens, UniProt P20813); assay: CYP inhibition, CYP2B6; assay type: in vitro ADME; conditions: at 10 μM, HLM, bupropion substrate
Chain of CYP2B6 (P20813 whole entry): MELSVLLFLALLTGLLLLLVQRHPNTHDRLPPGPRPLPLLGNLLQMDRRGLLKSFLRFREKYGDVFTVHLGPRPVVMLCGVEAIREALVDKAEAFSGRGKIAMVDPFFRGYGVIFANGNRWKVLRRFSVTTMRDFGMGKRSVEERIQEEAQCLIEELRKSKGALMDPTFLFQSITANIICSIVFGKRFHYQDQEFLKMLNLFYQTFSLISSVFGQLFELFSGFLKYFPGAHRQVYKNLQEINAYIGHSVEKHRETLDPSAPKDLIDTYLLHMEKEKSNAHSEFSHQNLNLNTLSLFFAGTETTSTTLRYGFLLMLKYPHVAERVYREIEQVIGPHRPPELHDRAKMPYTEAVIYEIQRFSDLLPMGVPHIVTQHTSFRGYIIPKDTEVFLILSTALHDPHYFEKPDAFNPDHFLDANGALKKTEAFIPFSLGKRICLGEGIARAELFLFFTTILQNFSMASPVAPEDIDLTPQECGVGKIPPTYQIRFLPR

CYP2C9 = CYP2C9 (Homo sapiens, UniProt P11712); assay: CYP inhibition, CYP2C9; assay type: in vitro ADME; conditions: at 10 μM, HLM, diclofenac substrate
Chain of CYP2C9 (P11712 whole entry): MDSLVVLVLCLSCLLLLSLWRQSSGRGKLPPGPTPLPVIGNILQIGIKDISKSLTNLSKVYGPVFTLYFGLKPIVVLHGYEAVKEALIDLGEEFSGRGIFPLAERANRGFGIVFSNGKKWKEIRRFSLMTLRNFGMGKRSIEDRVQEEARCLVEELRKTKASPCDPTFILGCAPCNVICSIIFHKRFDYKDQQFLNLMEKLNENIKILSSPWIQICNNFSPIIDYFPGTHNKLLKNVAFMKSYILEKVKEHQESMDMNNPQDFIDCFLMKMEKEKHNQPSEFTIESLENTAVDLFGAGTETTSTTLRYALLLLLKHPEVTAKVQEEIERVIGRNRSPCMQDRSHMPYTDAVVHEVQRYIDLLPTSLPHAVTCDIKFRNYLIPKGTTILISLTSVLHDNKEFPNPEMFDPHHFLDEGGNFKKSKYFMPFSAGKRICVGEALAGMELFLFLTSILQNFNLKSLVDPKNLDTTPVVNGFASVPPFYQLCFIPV

CYP1A = CYP1A (Homo sapiens, UniProt P05177); assay: CYP inhibition, CYP1A; assay type: in vitro ADME; conditions: at 10 μM, HLM, phenacetin substrate
Chain of CYP1A (P05177 whole entry): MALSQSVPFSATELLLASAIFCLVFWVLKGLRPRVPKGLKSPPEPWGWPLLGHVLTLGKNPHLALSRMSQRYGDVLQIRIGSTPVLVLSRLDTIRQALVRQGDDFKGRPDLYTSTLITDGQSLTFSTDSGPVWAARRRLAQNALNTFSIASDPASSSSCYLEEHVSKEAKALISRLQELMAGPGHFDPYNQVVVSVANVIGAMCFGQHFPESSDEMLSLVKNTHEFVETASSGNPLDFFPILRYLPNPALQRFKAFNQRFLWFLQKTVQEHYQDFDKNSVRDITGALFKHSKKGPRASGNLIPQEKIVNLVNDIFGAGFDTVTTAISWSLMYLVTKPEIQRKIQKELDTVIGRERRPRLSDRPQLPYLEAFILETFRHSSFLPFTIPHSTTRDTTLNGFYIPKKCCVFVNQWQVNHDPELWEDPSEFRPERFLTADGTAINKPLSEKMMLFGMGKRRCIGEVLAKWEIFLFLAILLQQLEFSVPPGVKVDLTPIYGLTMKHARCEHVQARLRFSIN

TA98 = assay: AMES fluctuation test, TA98; parameters: species or system bacteria; conditions: strain TA98
M14/LCC6MDR1 = assay: MTS cell proliferation assay, M14/LCC6MDR1; assay type: cell-based; conditions: Homo sapiens, 72 h, read-out: IC50, M14/LCC6MDR1
A375 = assay: MTS cell proliferation assay, A375; assay type: cell-based, human; conditions: read-out: IC50 ± SEM, A375, melanoma cell line, 72 h, n = 4
MDA-MB-453 = assay: MTS cell proliferation assay, MDA-MB-453; assay type: cell-based, human; conditions: read-out: IC50 ± SEM, MDA-MB-453, breast cancer cell line, 72 h, n = 4
MDA-MB-231 = assay: MTS cell proliferation assay, MDA-MB-231; assay type: cell-based, human; conditions: read-out: IC50 ± SEM, MDA-MB-231, breast cancer cell line, 72 h, n = 4
[9] = Liver microsome stability assay, mouse; conditions: 0.5 mg/mL protein, 10 μM compound, NADPH
M14 = assay: MTS cell proliferation assay, M14; assay type: cell-based, human; conditions: read-out: IC50 ± SEM, M14, melanoma cell line, 72 h, n = 4
RPMI7951 = assay: MTS cell proliferation assay, RPMI7951; assay type: cell-based, human; conditions: read-out: IC50 ± SEM, RPMI7951, melanoma cell line, 72 h, n = 4
SKBR3 = assay: MTS cell proliferation assay, SKBR3; assay type: cell-based, human; conditions: read-out: IC50 ± SEM, SKBR3, breast cancer cell line, 72 h, n = 4

COc1cc(C(=O)c2cccc(-c3ccc(C)cc3)n2)cc(OC)c1OC [CH-2–1, (6-(p-Tolyl)pyridin-2-yl)(3,4,5-trimethoxyphenyl)methanone, reference compound]
IC50 ([1]; Homo sapiens): 3.7 nM

COc1cc(C(=O)c2cccc(-c3ccc(C)c(O)c3)n2)cc(OC)c1OC [CH-2–77]
apoptotic cells (A375/TxR cells [2]): 51.1%
effect on tubulin polymerization [3]: interfered with tubulin polymerization
IC50 ([1]; Homo sapiens): 2.5 nM

COc1cc(C(=O)c2cccc(-c3ccc(N(C)C)cc3)n2)cc(OC)c1OC [Compound 4c, (6-(4-(Dimethylamino)phenyl)pyridin-2-yl) (3,4,5-trimethoxyphenyl)methanone]
IC50 ([1]; Homo sapiens): 48.7 nM
fold reduction in antiproliferative activity ([1]; compared to CH-2–1, average IC50): 13 fold

COc1cc(C(=O)c2cccc(-c3ccc(C)cc3)n2)cc2c1OCCO2 [Compound 10, (8-Methoxy-2,3-dihydrobenzo[b][1,4]dioxin-6-yl)(6-(p-tolyl)-pyridin-2-yl)methanone]
IC50 ([1]; Homo sapiens): 3.8 nM

CCc1c(OC)cc(C(=O)c2cccc(-c3ccc(C)c(O)c3)n2)cc1OC [Compound 13, (4-Ethyl-3,5-dimethoxyphenyl)(6-(3-hydroxy-4-methylphenyl)-pyridin-2-yl)methanone]
IC50 ([1]; Homo sapiens): 18.3 nM

COc1cc(-c2n[nH]c3ccc(-c4ccc(C)c(O)c4)nc23)cc(OC)c1OC [Compound 22, 2-Methyl-5-(3-(3,4,5-trimethoxyphenyl)-1H-pyrazolo[4,3-b]-pyridin-5-yl)phenol]
IC50 ([1]; Homo sapiens): 34.1 nM
fold improvement of half-life in human liver microsomes [4]: 19 fold

COc1cc(C(=O)c2nc(-c3ccc(C)c(O)c3)[nH]c2Br)cc(OC)c1OC [Compound 29, (5-Bromo-2-(3-hydroxy-4-methylphenyl)-1H-imidazol-4-yl)-(3,4,5-trimethoxyphenyl)methanone]
IC50 ([1]; Homo sapiens): 80.5 nM

COc1cc(C(=O)c2cncc(-c3ccc(C)cc3)n2)cc(OC)c1OC [Compound 35, (6-(p-Tolyl)pyrazin-2-yl)(3,4,5-trimethoxyphenyl)methanone]
IC50 ([1]; Homo sapiens): 4.2 nM

COc1cc(C(=O)c2cncc(-c3ccc(C)c(O)c3)n2)cc(OC)c1OC [Compound 40a, (6-(3-Hydroxy-4-methylphenyl)pyrazin-2-yl)(3,4,5-trimethoxyphenyl)methanone]
IC50 ([1]; Homo sapiens): 9.2 nM

COc1cc(C(=O)c2cncc(-c3cccc4[nH]ncc34)n2)cc(OC)c1OC [Compound 40c, (6-(1H-Indazol-4-yl)pyrazin-2-yl)(3,4,5-trimethoxyphenyl)-methanone]
IC50 ([1]; Homo sapiens): 33.7 nM

COc1cc(C(=O)c2ccnc(-c3ccc(C)c(O)c3)n2)cc(OC)c1OC [Compound 46a, (2-(3-Hydroxy-4-methylphenyl)pyrimidin-4-yl)(3,4,5-trimethoxyphenyl)methanone]
IC50 ([1]; Homo sapiens): 8.2 nM

COc1cc(C(=O)c2ccnc(-c3c[nH]c4ccccc34)n2)cc(OC)c1OC [Compound 46b, (2-(1H-Indol-3-yl)pyrimidin-4-yl)(3,4,5-trimethoxyphenyl)-methanone]
IC50 ([1]; Homo sapiens): 26.3 nM

COc1cc(C(=O)c2cc(C)cc(-c3ccc(C)cc3)n2)cc(OC)c1OC [Compound 50a, (4-Methyl-6-(p-tolyl)pyridin-2-yl)(3,4,5-trimethoxyphenyl)-methanone]
IC50 ([1]; Homo sapiens): 7.7 nM
fold improvement of half-life in human liver microsomes [4]: 3 fold

COc1cc(C(=O)c2cc(OC)c(OC)c(OC)c2)nc(-c2ccc(C)cc2)c1 [Compound 54a, (4-Methoxy-6-(p-tolyl)pyridin-2-yl)(3,4,5-trimethoxyphenyl)-methanone]
fold improvement of half-life in human liver microsomes [4]: 3 fold

COc1cc(C(=O)c2cc(OC)c(OC)c(OC)c2)nc(-c2ccc(C)c(O)c2)c1 [Compound 55b, (6-(3-Hydroxy-4-methylphenyl)-4-methoxypyridin-2-yl)(3,4,5-trimethoxyphenyl)methanone]
fold improvement of half-life in human liver microsomes [4]: 3 fold

COc1cc(C(=O)c2nc(-c3ccc(C)c(O)c3)ccc2F)cc(OC)c1OC [Compound 60c, (3-Fluoro-6-(3-hydroxy-4-methylphenyl)pyridin-2-yl)(3,4,5-trimethoxyphenyl)methanone]
mice that developed liver metastases (A375/TxR xenograft [5]; 20 mg/kg IP): none
lung metastasis (H&E) (A375/TxR xenograft [5]; 10 and 20 mg/kg IP): lung nodules were markedly sparse and of reduced size
CYP3A inhibition (CYP3A; midazolam substrate): CYP3A (HLM, midazolam substrate): 34.7%
CYP3A inhibition (CYP3A; testosterone substrate): CYP3A (HLM, testosterone substrate): 51.8%
average tumor weight (A375/TxR xenograft [6]; 10 mg/kg IP): 1.13 g
average tumor weight (A375/TxR xenograft [6]; 20 mg/kg IP): 0.76 g
tumor necrosis (H&E of excised tumors) (A375/TxR xenograft [6]): highly necrotic
effect on tubulin polymerization [3]: strongly inhibited microtubule polymerization
AMES fluctuation test (TA1535): TA1535: no mutation
AMES fluctuation test (TA1537): TA1537: no mutation
AMES fluctuation test (A100): A100: no mutation
CYP2C19 inhibition (CYP2C19): CYP2C19 (HLM, omeprazole substrate): 49%
CYP2D6 inhibition (CYP2D6): CYP2D6 (HLM, dextromethorphan substrate): 11.9%
body weight during therapy ([7]; 10 or 20 mg/kg IP, 3 times/week, 18 days): without weight loss
histology of major organs (lung, liver, kidney, heart, spleen), H&E [7]: no apparent pathological changes in the major organs
effect on cell cycle distribution (A375/TxR cells [8]): dose-dependent accumulation of cells in the G2/M phase
CYP2B6 inhibition (CYP2B6): CYP2B6 (HLM, bupropion substrate): 12%
CYP2C9 inhibition (CYP2C9): CYP2C9 (HLM, diclofenac substrate): 54.7%
CYP1A inhibition (CYP1A): CYP1A (HLM, phenacetin substrate): 50.9%
AMES fluctuation test (TA98): TA98: no mutation

COc1cc(C(=O)c2cc(F)cc(-c3ccc(C(F)F)cc3)c2)cc(OC)c1OC [Compound 64, (4′-(Difluoromethyl)-5-fluoro-[1,1′-biphenyl]-3-yl)(3,4,5-trimethoxyphenyl)methanone]
IC50 ([1]; Homo sapiens): 60.8 nM

COc1cc2c(c(OC)c1OC)-c1ccc(OC)c(=O)cc1[C@@H](NC(C)=O)CC2 [colchicine]
IC50 (M14/LCC6MDR1): > 1000 nM
effect on cell cycle distribution (A375/TxR cells [8]): normal cell cycle progression

CC(=O)O[C@H]1C(=O)[C@@]2(C)[C@H]([C@H](OC(=O)c3ccccc3)[C@]3(O)C[C@H](OC(=O)[C@H](O)[C@@H](NC(=O)c4ccccc4)c4ccccc4)C(C)=C1C3(C)C)[C@]1(OC(C)=O)CO[C@@H]1C[C@@H]2O [paclitaxel, reference compound]
mice that developed liver metastases (A375/TxR xenograft [5]; 10 mg/kg IP, vehicle 83%): 83%
increase of tumor volume vs vehicle (A375/TxR xenograft [6]; 10 mg/kg IP, 3 times/week, 18 days): approximately 5.3%
average tumor weight (A375/TxR xenograft [6]; 10 mg/kg IP): 2.1 g
tumor necrosis (H&E of excised tumors) (A375/TxR xenograft [6]): all viable
effect on tubulin polymerization [3]: increased rate of tubulin polymerization
histology of major organs (lung, liver, kidney, heart, spleen), H&E [7]: no apparent pathological changes in the major organs
effect on cell cycle distribution (A375/TxR cells [8]): normal cell cycle progression

(6-(Indolin-6-yl)pyridin-2-yl)(3,4,5-trimethoxyphenyl)methanone [Compound 4b]
IC50 (A375): 5 ± 1 nM
IC50 ([1]; average over six cancer cell lines): 5.5 nM
metabolic stability in human liver microsome t1/2 ([4]; 0.5 mg/mL protein, 10 μM compound, NADPH): 15 ± 1.2 min
IC50 (MDA-MB-453): 5.9 ± 1.4 nM
IC50 (MDA-MB-231): 5.3 ± 1 nM
metabolic stability in mouse liver microsome t1/2 [9]: 4.2 ± 0.00 min
IC50 (M14): 5.6 ± 1.4 nM
IC50 (RPMI7951): 5.9 ± 1.5 nM
IC50 (SKBR3): 5.5 ± 1.2 nM
